Experimental data from PubChem BioAssay AID602408 (Southern Research Specialized Biocontainment Screening …, 2012).
Where “and” joins values, the source holds several entries; their conditions need not be identical. Equal entries are not always repeated. Calls of active or inactive are those of the source.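 Rule for the calls: active = inhibition of phage lysis above 30%; inactive = the rest.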

Test system: not listed separately
Assay: inhibition of K1F phage lysis of E. coli UTI89, confirmation, bacterial capsule biogenesis project, UTI89 strain, A600 absorbance, round 2 (AID 602408)
Settings: E. coli UTI89 K1 capsule, phage lysis, A600; at 100 µM (top of the series)
How it was run: (§1)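 Material – Escherichia coli K1 strain UTI89, whole bacterial cells · Buffer or medium – LB broth · Probe or stimulus – K1F phage · Dosing – 1% DMSO final · Times – 1.5 h pre-incubation, 2 h phage at 37 °C · Signal – absorbance at 600 nm (OD600) · Evaluation – Capsule-dependent phage lysis from OD600, with pre-phage OD600 flagging growth effects · Replicates – duplicates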

For `COc1ccc2nc(NC(=O)c3cccs3)sc2c1`, the inhibition of phage lysis was 24% (inactive).
With `O=C(Nc1cc(-c2ccc(OCCCC(F)(F)F)cc2)sc1C(=O)O)c1cc(Br)c(Br)o1` the inhibition of phage lysis was 12.2% (inactive).
With `O=C(Nc1ncccc1O)c1ccc2ncsc2c1` the inhibition of phage lysis was 0.85% (inactive).
With `O=C(NCc1ccncc1)c1ccc2ncsc2c1` the inhibition of phage lysis was -2.06% (inactive).
With `O=C(Nc1ccncc1)c1ccc2ncsc2c1` the inhibition of phage lysis was 17.9% (inactive).
With `COc1ccc2nc(NC(=O)c3ccco3)sc2c1` the inhibition of phage lysis was 0.81% (inactive).
With `COc1cc2sc(NC(=O)c3ccc(Br)s3)nc2cc1F` the inhibition of phage lysis was -6.05% (inactive).
For `O=C(NCCc1ccncc1)c1ccc2ncsc2c1`, the inhibition of phage lysis was 8.25% (inactive).
For `O=C(NC1CCNCC1)c1ccc2ncsc2c1`, the inhibition of phage lysis was -6.19% (inactive).

Test system: E. coli UTI89 K1 capsule, phage lysis, A600
Assay: as above
Settings: not given
How it was run: as §1

First: COc1ccc(-c2cc(NC(=O)c3ccc(Br)o3)c(C(=O)O)s2)cc1
Second: CCOc1ccc(-c2cc(NC(=O)c3ccc(Br)o3)c(C(=O)O)s2)cc1
The IC50 of the first is 1.8-fold higher: 8.75 µM for the first, 4.85 µM for the second. The second is the more potent here.

Compared with `CCCc1ccc(-c2cc(NC(=O)c3ccc(Br)o3)c(C(=O)O)s2)cc1`, `Cc1ccc(-c2cc(NC(=O)c3ccc(Br)o3)c(C(=O)O)s2)cc1` is 7.9-fold higher in IC50: 1.43 µM for the first, 11.3 µM for the second.

Going from `O=C(Nc1cc(-c2ccccc2)sc1C(=O)O)c1ccc(Br)o1` to `CC(C)c1ccc(-c2cc(NC(=O)c3ccc(Br)o3)c(C(=O)O)s2)cc1`, the IC50 falls from 42.2 µM to 2.81 µM (15-fold).

First: CCOc1ccc(-c2cc(NC(=O)c3cccc(Cl)c3)c(C(=O)O)s2)cc1
Second: CCOc1ccc(-c2cc(NC(=O)c3cccc(F)c3)c(C(=O)O)s2)cc1
The IC50 of the first is 3.2-fold higher: 64.9 µM for the first, 20.1 µM for the second. The second is the more potent here.

Compared with `Cc1ccc(-c2cc(NC(=O)c3c(F)cccc3F)c(C(=O)O)s2)cc1`, `CC(C)c1ccc(-c2cc(NC(=O)c3c(F)cccc3F)c(C(=O)O)s2)cc1` is 3.6-fold lower in IC50: 21.3 µM for the first, 5.88 µM for the second.

First: CCCCOc1ccc(-c2cc(NC(=O)c3ccc(Br)o3)c(C(=O)O)s2)cc1
Second: O=C(Nc1cc(-c2ccc(OCCCC(F)(F)F)cc2)sc1C(=O)O)c1ccc(Br)o1
The IC50 of the first is 2.1-fold lower: 0.85 µM for the first, 1.78 µM for the second.

Going from `CCOc1ccc2nc(NC(=O)c3ccc(Br)s3)sc2c1` to `COc1ccc2nc(NC(=O)c3ccc(Br)s3)sc2c1`, the IC50 falls from 5.06 µM to 2.33 µM (2.2-fold).

`O=C(Nc1cc(-c2ccccc2)sc1C(=O)O)c1cccc(Cl)c1` and `O=C(Nc1cc(-c2ccccc2)sc1C(=O)O)c1cccs1` are within 1.5-fold of each other in IC50: 85.5 µM for the first, 68.1 µM for the second.

`CCCCOc1ccc(-c2cc(NC(=O)c3cc(Br)c(Br)o3)c(C(=O)O)s2)cc1` and `O=C(Nc1cc(-c2ccc(OCCCC(F)(F)F)cc2)sc1C(=O)O)c1cc(Br)c(Br)o1` are within 1.5-fold of each other in IC50: 23.3 µM for the first, 32.2 µM for the second.

Going from `O=C(O)c1sc(-c2ccc(OCC(F)(F)F)cc2)cc1NC(=O)c1c(F)cc(F)cc1F` to `O=C(O)c1sc(-c2ccc(OCCC(F)(F)F)cc2)cc1NC(=O)c1c(F)cc(F)cc1F`, the IC50 falls from 94.9 µM to 3.11 µM (31-fold). The second is the more potent here.

`O=C(Nc1cc(-c2ccc(OC(F)(F)F)cc2)sc1C(=O)O)c1ccc(Br)o1` and `O=C(Nc1cc(-c2ccc(OCC(F)(F)F)cc2)sc1C(=O)O)c1ccc(Br)o1` are within 1.5-fold of each other in IC50: 4.6 µM for the first, 4.9 µM for the second.

Compared with `O=C(O)c1sc(-c2ccc(OC(F)(F)F)cc2)cc1NC(=O)c1c(F)cccc1F`, `O=C(O)c1sc(-c2ccc(OCC(F)(F)F)cc2)cc1NC(=O)c1c(F)cccc1F` is 3.4-fold lower in IC50: 9.77 µM for the first, 2.86 µM for the second.

`CCCOc1ccc(-c2cc(NC(=O)c3c(F)cc(F)cc3F)c(C(=O)O)s2)cc1` and `CCCCOc1ccc(-c2cc(NC(=O)c3c(F)cc(F)cc3F)c(C(=O)O)s2)cc1` are within 1.5-fold of each other in IC50: 8.06 µM for the first, 6.39 µM for the second.

First: CCOc1ccc(-c2cc(NC(=O)c3ccc(Br)s3)c(C(=O)O)s2)cc1
Second: CCOc1ccc(-c2cc(NC(=O)c3c(F)cccc3C(F)(F)F)c(C(=O)O)s2)cc1
The IC50 of the first is 3.8-fold lower: 13.9 µM for the first, 52.6 µM for the second.

`CC(C)c1ccc(-c2cc(NC(=O)c3cc4ccccc4o3)c(C(=O)O)s2)cc1` and `CC(C)c1ccc(-c2cc(NC(=O)c3cccc(F)c3)c(C(=O)O)s2)cc1` are within 1.5-fold of each other in IC50: 23.6 µM for the first, 18.4 µM for the second.

`O=C(Nc1ccnc(F)c1)c1ccc2ncsc2c1` and `O=C(Nc1ccnc(Br)c1)c1ccc2ncsc2c1` are within 1.5-fold of each other in IC50: 4.62 µM for the first, 4.26 µM for the second.

Compared with `CC(C)(C)c1ccc(-c2cc(NC(=O)c3cccc(F)c3)c(C(=O)O)s2)cc1`, `Cc1ccc(-c2cc(NC(=O)c3cccc(F)c3)c(C(=O)O)s2)cc1` is 4.6-fold higher in IC50: 9.72 µM for the first, 44.5 µM for the second. The first is the more potent here.

First: CCCc1ccc(-c2cc(NC(=O)c3c(F)cccc3F)c(C(=O)O)s2)cc1
Second: CCCCOc1ccc(-c2cc(NC(=O)c3c(F)cccc3F)c(C(=O)O)s2)cc1
The IC50 of the first is higher: 2.63 µM for the first, less than 0.78 µM for the second. The second is the more potent here.

Going from `CC(C)(C)c1ccc(-c2cc(NC(=O)c3c(F)cccc3F)c(C(=O)O)s2)cc1` to `O=C(O)c1sc(-c2ccc(C(F)(F)F)cc2)cc1NC(=O)c1c(F)cccc1F`, the IC50 rises from 6.99 µM to 20.9 µM (3-fold). The first is the more potent here.

`CCOc1ccc(-c2cc(NC(=O)c3c(F)cc(F)cc3F)c(C(=O)O)s2)cc1` and `CCCc1ccc(-c2cc(NC(=O)c3c(F)cc(F)cc3F)c(C(=O)O)s2)cc1` are within 1.5-fold of each other in IC50: 20 µM for the first, 15.9 µM for the second.

Going from `CC1=NN2C(=N)/C(=C\c3ccc(SCc4ccco4)o3)C(=O)N=C2S1` to `COc1cc(NC(=O)c2ccc3ncsc3c2)ccn1`, the IC50 falls from 37.9 µM to 7.75 µM (4.9-fold).

`O=C(Nc1cc(-c2ccccc2)sc1C(=O)O)c1ccc2c(c1)OCCO2` and `CCOc1ccc(-c2cc(NC(=O)c3ccc(OC)c(OC)c3)c(C(=O)O)s2)cc1` are within 1.5-fold of each other in IC50: 89.1 µM for the first, 59.9 µM for the second.

`CCCc1ccc(-c2cc(NC(=O)c3cc(Br)c(Br)o3)c(C(=O)O)s2)cc1` and `O=C(Nc1cc(-c2ccc(C(F)(F)F)cc2)sc1C(=O)O)c1ccc(Br)o1` are within 1.5-fold of each other in IC50: 6.78 µM for the first, 9.74 µM for the second.

Going from `O=C(O)c1sc(-c2ccc(OCCCC(F)(F)F)cc2)cc1NC(=O)c1c(F)cccc1F` to `O=C(O)c1sc(-c2ccc(OCCC(F)(F)F)cc2)cc1NC(=O)c1c(F)cccc1F`, the IC50 falls from 10.3 µM to 0.84 µM (12-fold).

Going from `O=C(Nc1ccncc1)c1ccc2ncsc2c1` to `O=C(Nc1ccnc(Cl)c1)c1ccc2ncsc2c1`, the IC50 rises from 1.05 µM to 2.57 µM (2.4-fold).

Going from `O=C(Nc1ccncc1F)c1ccc2ncsc2c1` to `O=C(Nc1cc(-c2ccc(OCCC(F)(F)F)cc2)sc1C(=O)O)c1ccc(Br)o1`, the IC50 falls from 18.6 µM to 0.84 µM (22-fold).

First: O=C(NCc1cc([N+](=O)[O-])ccc1O)c1cccnc1Sc1ccccc1Cl
Second: O=C(ONc1ccc(N=NC(=O)c2ccccc2O)cc1)c1ccccc1
The IC50 of the first is 7.4-fold higher: 14.8 µM for the first, 2.01 µM for the second. The second is the more potent here.

Going from `CC1(C(=O)O)CCC(C(=O)Nc2ccc3ccccc3c2)C1(C)C` (configuration not stated) to `[N-]=[N+]=NCCOc1ccc(-c2cc(NC(=O)c3c(F)cccc3F)c(C(=O)O)s2)cc1`, the IC50 falls from 43.9 µM to 17.5 µM (2.5-fold).

With `O=C(O)c1sc(-c2ccc(OCCCC(F)(F)F)cc2)cc1NC(=O)c1c(F)cc(F)cc1F` the IC50 was 5.53 µM.

In the case of `CCOc1ccc(-c2cc(NC(=O)c3c(F)cccc3F)c(C(=O)O)s2)cc1`, the IC50 is reported as 2.8 µM and 3.73 µM.
